# Results taken from ChEMBL document CHEMBL1155010, “Synthesis and biological evaluation of substituted [18F]imidazo[1,2-a]pyridines and [18F]pyrazolo[1,5-a]pyrimidines for the study of the peripheral benzodiazepine receptor using positron emission tomography” (J Med Chem, 2008).
# What was measured:
# Kidney [1] = test: Biodistribution in Sprague-Dawley rat kidney assessed per gram of tissue at 1 MBq, iv after 0.25 hrs; format: ADME, organism-based; details: in vivo
# Summary of the method: (§1)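 Male SD rats aged 8-10 weeks got 1 MBq [18F]tracer by tail vein in 0.1 mL. Groups of n = 4 were killed (CO2, then cervical fracture) at 0.25, 0.5, 1 and 4 h. Organs were weighed and gamma counted against a diluted standard of the injectate. Results are %ID per gram wet tissue, mean with standard deviation.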
# Kidney [2] = test: Biodistribution in Sprague-Dawley rat kidney assessed per gram of tissue at 1 MBq, iv after 0.5 hrs; format: ADME, organism-based; details: in vivo; summary of the method: as §1
# Kidney [3] = test: Biodistribution in Sprague-Dawley rat kidney assessed per gram of tissue at 1 MBq, iv after 1 hr; format: ADME, organism-based; details: in vivo; summary of the method: as §1
# Kidney [4] = test: Biodistribution in Sprague-Dawley rat kidney assessed per gram of tissue at 1 MBq, iv after 4 hrs; format: ADME, organism-based; details: in vivo; summary of the method: as §1
# Heart [5] = test: Biodistribution in Sprague-Dawley rat heart assessed per gram of tissue at 1 MBq, iv after 0.25 hrs; format: ADME, organism-based; details: in vivo; summary of the method: as §1
# Heart [6] = test: Biodistribution in Sprague-Dawley rat heart assessed per gram of tissue at 1 MBq, iv after 0.5 hrs; format: ADME, organism-based; details: in vivo; summary of the method: as §1
# Heart [7] = test: Biodistribution in Sprague-Dawley rat heart assessed per gram of tissue at 1 MBq, iv after 1 hr; format: ADME, organism-based; details: in vivo; summary of the method: as §1
# Heart [8] = test: Biodistribution in Sprague-Dawley rat heart assessed per gram of tissue at 1 MBq, iv after 4 hrs; format: ADME, organism-based; details: in vivo; summary of the method: as §1
# Lung [9] = test: Biodistribution in Sprague-Dawley rat lungs assessed per gram of tissue at 1 MBq, iv after 0.25 hrs; format: ADME, organism-based; details: in vivo; summary of the method: as §1
# Lung [10] = test: Biodistribution in Sprague-Dawley rat lungs assessed per gram of tissue at 1 MBq, iv after 0.5 hrs; format: ADME, organism-based; details: in vivo; summary of the method: as §1
# Lung [11] = test: Biodistribution in Sprague-Dawley rat lungs assessed per gram of tissue at 1 MBq, iv after 1 hr; format: ADME, organism-based; details: in vivo; summary of the method: as §1
# Lung [12] = test: Biodistribution in Sprague-Dawley rat lungs assessed per gram of tissue at 1 MBq, iv after 4 hrs; format: ADME, organism-based; details: in vivo; summary of the method: as §1
# Spleen [13] = test: Biodistribution in Sprague-Dawley rat spleen assessed per gram of tissue at 1 MBq, iv after 0.25 hrs; format: ADME, organism-based; details: in vivo; summary of the method: as §1
# Spleen [14] = test: Biodistribution in Sprague-Dawley rat spleen assessed per gram of tissue at 1 MBq, iv after 0.5 hrs; format: ADME, organism-based; details: in vivo; summary of the method: as §1
# Spleen [15] = test: Biodistribution in Sprague-Dawley rat spleen assessed per gram of tissue at 1 MBq, iv after 1 hr; format: ADME, organism-based; details: in vivo; summary of the method: as §1
# Spleen [16] = test: Biodistribution in Sprague-Dawley rat spleen assessed per gram of tissue at 1 MBq, iv after 4 hrs; format: ADME, organism-based; details: in vivo; summary of the method: as §1
# Liver [17] = test: Biodistribution in Sprague-Dawley rat liver assessed per gram of tissue at 1 MBq, iv after 0.25 hrs; format: ADME, organism-based; details: in vivo; summary of the method: as §1
# Liver [18] = test: Biodistribution in Sprague-Dawley rat liver assessed per gram of tissue at 1 MBq, iv after 0.5 hrs; format: ADME, organism-based; details: in vivo; summary of the method: as §1
# Liver [19] = test: Biodistribution in Sprague-Dawley rat liver assessed per gram of tissue at 1 MBq, iv after 1 hr; format: ADME, organism-based; details: in vivo; summary of the method: as §1
# Liver [20] = test: Biodistribution in Sprague-Dawley rat liver assessed per gram of tissue at 1 MBq, iv after 4 hrs; format: ADME, organism-based; details: in vivo; summary of the method: as §1
# Adrenal [21] = test: Biodistribution in Sprague-Dawley rat adrenals assessed per gram of tissue at 1 MBq, iv after 0.25 hrs; format: ADME, organism-based, Adrenal tissue; details: in vivo; summary of the method: as §1
# Adrenal [22] = test: Biodistribution in Sprague-Dawley rat adrenals assessed per gram of tissue at 1 MBq, iv after 0.5 hrs; format: ADME, organism-based, Adrenal tissue; details: in vivo; summary of the method: as §1
# Adrenal [23] = test: Biodistribution in Sprague-Dawley rat adrenals assessed per gram of tissue at 1 MBq, iv after 1 hr; format: ADME, organism-based, Adrenal tissue; details: in vivo; summary of the method: as §1
# Adrenal [24] = test: Biodistribution in Sprague-Dawley rat adrenals assessed per gram of tissue at 1 MBq, iv after 4 hrs; format: ADME, organism-based, Adrenal tissue; details: in vivo; summary of the method: as §1
# [25] = Biodistribution in Sprague-Dawley rat testis assessed per gram of tissue at 1 MBq, iv after 0.25 hrs; format: ADME, organism-based; details: in vivo; summary of the method: as §1
# [26] = Biodistribution in Sprague-Dawley rat testis assessed per gram of tissue at 1 MBq, iv after 0.5 hrs; format: ADME, organism-based; details: in vivo; summary of the method: as §1
# [27] = Biodistribution in Sprague-Dawley rat testis assessed per gram of tissue at 1 MBq, iv after 1 hr; format: ADME, organism-based; details: in vivo; summary of the method: as §1
# [28] = Biodistribution in Sprague-Dawley rat testis assessed per gram of tissue at 1 MBq, iv after 4 hrs; format: ADME, organism-based; details: in vivo; summary of the method: as §1
# [29] = Ratio of drug level in olfactory bulb to blood in Sprague-Dawley rat at 1 MBq, iv; format: ADME
# Summary of the method: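 Same rat biodistribution as above: 1 MBq iv by tail vein, n = 4 per time point, 0.25-4 h, gamma counting as %ID/g. Ratio is the olfactory bulb radioactivity concentration divided by the blood concentration at each time.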
# Femur [30] = test: Biodistribution in Sprague-Dawley rat femur at 1 MBq, iv after 0.25 hrs; format: ADME, organism-based; details: in vivo; summary of the method: as §1
# Femur [31] = test: Biodistribution in Sprague-Dawley rat femur at 1 MBq, iv after 4 hrs; format: ADME, organism-based; details: in vivo; summary of the method: as §1
# [32] = Metabolic stability in Sprague-Dawley rat plasma assessed as drug remaining at 30 MBq after 4 hrs by Radio-HPLC analysis; format: ADME, cell-free; details: read-out: Stability
# Summary of the method: (§2)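 Rats received 30 MBq tracer and were sampled at 0.25, 0.5, 1 and 4 h. Plasma was diluted with water containing unlabeled carrier and KF and injected directly. Frontal cortex or olfactory bulb was sonicated in acetonitrile/water 1:1 with carrier and KF, centrifuged, and the supernatant diluted. Radio-HPLC used a precolumn switched to C18 with a CH3CN/0.05 M sodium acetate pH 5.5 gradient. Result is % parent remaining.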
# [33] = Metabolic stability in Sprague-Dawley rat frontal cortex assessed as drug remaining at 30 MBq after 0.25 hrs by Radio-HPLC analysis; format: ADME, tissue-based; details: read-out: Stability; summary of the method: as §2
# [34] = Metabolic stability in Sprague-Dawley rat frontal cortex assessed as drug remaining at 30 MBq after 4 hrs by Radio-HPLC analysis; format: ADME, tissue-based; details: read-out: Stability; summary of the method: as §2
# [35] = Metabolic stability in Sprague-Dawley rat olfactory bulb assessed as drug remaining at 30 MBq after 0.25 hrs by Radio-HPLC analysis; format: ADME, tissue-based; details: read-out: Stability; summary of the method: as §2
# [36] = Metabolic stability in Sprague-Dawley rat olfactory bulb assessed as drug remaining at 30 MBq after 4 hrs by Radio-HPLC analysis; format: ADME, tissue-based; details: read-out: Stability; summary of the method: as §2
# Blood [37] = test: Biodistribution in Sprague-Dawley rat blood at 1 MBq, iv after 0.25 hrs; format: ADME, organism-based; details: in vivo; summary of the method: as §1
# Blood [38] = test: Biodistribution in Sprague-Dawley rat blood at 1 MBq, iv after 4 hrs; format: ADME, organism-based; details: in vivo; summary of the method: as §1
# [39] = Metabolic stability in Sprague-Dawley rat plasma assessed as drug remaining at 30 MBq after 0.25 hrs by Radio-HPLC analysis; format: ADME, cell-free; details: read-out: Stability; summary of the method: as §2
# [40] = Lipophilicity, log p at pH 7.5; format: physicochemical; details: buffer
# Summary of the method: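 RP-HPLC on a C18 column with methanol/0.1 M phosphate buffer pH 7.5 (60/40) at 1 mL/min. Samples were dissolved in methanol. log P7.5 was estimated by comparing retention time with that of reference compounds of known log P.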
# Translocator protein [41] = target: T1, Translocator protein (Rattus norvegicus, UniProt P16257); test: Displacement of [3H]PK11195 from peripheral benzodiazepine receptor in rat kidney membrane; format: cell membranes
# Translocator protein [42] = target: T1, Translocator protein; test: Displacement of [3H]Ro 5-4864 from peripheral benzodiazepine receptor in rat kidney membrane; format: cell membranes
# [43] = Displacement of [3H]flumazenil from central benzodiazepine receptor in rat brain cortex membrane; format: cell membranes
# Summary of the method: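 Rat brain cortex membranes (100-150 µg protein) were incubated in triplicate at 25 °C for 45 min with [3H]flumazenil (2 nM) and 7 ligand concentrations (10^-10 to 10^-5 M). Nonspecific binding was set with flumazenil 20 µM. Assays were filtered, washed with ice-cold Tris/HCl pH 7.4 and counted. Ki was derived from IC50 by Cheng-Prusoff.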
# T1 sequence (P16257 whole entry, looked up): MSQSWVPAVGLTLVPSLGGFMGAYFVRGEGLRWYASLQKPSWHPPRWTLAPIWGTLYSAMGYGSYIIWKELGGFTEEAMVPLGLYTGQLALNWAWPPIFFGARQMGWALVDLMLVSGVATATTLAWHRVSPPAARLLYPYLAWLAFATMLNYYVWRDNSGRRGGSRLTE
SMILES,Drug uptake (Kidney [1]) [%ID],Drug uptake (Kidney [2]) [%ID],Drug uptake (Kidney [3]) [%ID],Drug uptake (Kidney [4]) [%ID],Drug uptake (Heart [5]) [%ID],Drug uptake (Heart [6]) [%ID],Drug uptake (Heart [7]) [%ID],Drug uptake (Heart [8]) [%ID],Drug uptake (Lung [9]) [%ID],Drug uptake (Lung [10]) [%ID],Drug uptake (Lung [11]) [%ID],Drug uptake (Lung [12]) [%ID],Drug uptake (Spleen [13]) [%ID],Drug uptake (Spleen [14]) [%ID],Drug uptake (Spleen [15]) [%ID],Drug uptake (Spleen [16]) [%ID],Drug uptake (Liver [17]) [%ID],Drug uptake (Liver [18]) [%ID],Drug uptake (Liver [19]) [%ID],Drug uptake (Liver [20]) [%ID],further results
CCN(CC)C(=O)Cc1c(-c2ccc(OCC[18F])cc2)nc2ccc(Cl)cn12,3.3,3.2,2.7,1.3,4.3,4.4,4.6,2.8,14.3,12.1,11.6,8.1,4.5,3.9,3.4,1.9,0.63,0.52,0.35,0.29,Drug uptake (Adrenal [21]): 6.7 %ID; Drug uptake (Adrenal [22]): 7.9 %ID; Drug uptake (Adrenal [23]): 7.3 %ID; Drug uptake (Adrenal [24]): 7.1 %ID; Drug uptake [25]: 0.17 %ID; Drug uptake [26]: 0.23 %ID; Drug uptake [27]: 0.31 %ID; Drug uptake [28]: 0.42 %ID; Kp [29]: 2; Drug uptake (Femur [30]): 0.4 % ID/g; Drug uptake (Femur [31]): 0.7 % ID/g; remaining at 4 h [32]: < 1%; remaining at 0.25 h [33]: 55%; remaining at 4 h [34]: 10%; remaining at 0.25 h [35]: 80%; remaining at 4 h [36]: 40%
CCN(CC)C(=O)Cc1c(-c2ccc(OCCC[18F])cc2)nc2ccc(Cl)cn12,4.3,5,3.7,1.8,7.8,8.3,6.4,2.9,12.3,7.7,4.1,2.2,5.5,6,4.5,2.5,1.08,0.79,0.61,0.3,Drug uptake (Adrenal [21]): 8.5 %ID; Drug uptake (Adrenal [22]): 11.8 %ID; Drug uptake (Adrenal [23]): 9.6 %ID; Drug uptake (Adrenal [24]): 11.4 %ID; Drug uptake [25]: 0.33 %ID; Drug uptake [26]: 0.43 %ID; Drug uptake [27]: 0.41 %ID; Drug uptake [28]: 0.53 %ID; Drug uptake (Blood [37]): 0.3 % ID/g; Drug uptake (Blood [38]): 0.1 % ID/g; Drug uptake (Femur [30]): 0.6 % ID/g; Drug uptake (Femur [31]): 2.2 % ID/g; remaining at 0.25 h [39]: 10%; remaining at 0.25 h [33]: 55%; remaining at 4 h [34]: 30%
CCN(CC)C(=O)Cc1c(-c2ccc(OCCF)cc2)nc2ccc(Cl)cn12,,,,,,,,,,,,,,,,,,,,,logD [40]: 2.7; Ki (Translocator protein [41]): 5.8 nM; Ki (Translocator protein [42]): 3.3 nM; Ki [43]: 790 nM
CCN(CC)C(=O)Cc1c(-c2ccc(OCCCF)cc2)nc2ccc(Cl)cn12,,,,,,,,,,,,,,,,,,,,,logD [40]: 3.2; Ki (Translocator protein [41]): 3.7 nM; Ki (Translocator protein [42]): 4.2 nM; Ki [43]: 800 nM
